The text below walks through data of ChEMBL document CHEMBL1152648, “Synthesis and biological evaluation of epothilone A dimeric compounds” (Bioorg Med Chem, 2009).

≈ marks a conversion by molar mass, not a printed value.

Experiment [1] is described as follows: Cytotoxicity against mouse betaD10 cells after 96 hrs by MTS assay. In kind it is functional, cell-based. The procedure, abridged:
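βD10 lung tumor cells from c-myc/c-raf double transgenic mice seeded at 10^3 cells/well and left to attach 24 h. Compounds added in medium at various concentrations for 24 or 96 h. MTS/PES reagent then 1 h at 37 °C, absorbance at 490 nm. Quintuplicates, expressed as % of control.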

Experiment [2] concerns the target T1, Tubulin (Sus scrofa) (UniProt P02554+P02550). Put plainly: Induction of pig brain tubulin polymerization at 5 uM.
Experiment [3] is described as follows: Cytotoxicity against BAEC. Conditions: Bos taurus. The procedure, abridged:
(§1)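 Cells (3 × 10^3 BAE or 2 × 10^3 HT1080) in their growth media with serial compound dilutions, 3 days, 37 °C, 5% CO2. MTT added for 4 h, formazan dissolved in 0.04 N HCl–2-propanol, read at 550 nm. Triplicate determinations. IC50 is the concentration giving 50% cell survival. Means ± SD of three independent experiments.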

A short description of experiment [4]: Antiangiogenic activity in BAEC assessed as inhibition cell migration after 24 hrs by […] migration assay. In kind it is functional. To be noted: Bos taurus. The procedure, abridged: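 BAE monolayers grown to confluence, wounded with pipette tips to give one acellular 1 mm-wide lane per well, washed, then given complete medium with or without test compounds. Same wounded areas photographed at 0, 7 and 24 h under microscope.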

The subject of experiment [5] is HT-1080. Put plainly: Cytotoxicity against human HT1080 cells after 3 days by MTT assay. To be noted: HT-1080, 72 h. It is filed as functional, cell-based. In outline:
as §1

Experiment [6] deals with A549. The experiment in a line: Cytotoxicity against human A549 cells after 72 hrs by methylene blue assay. To be noted: A549, 72 h. In kind it is functional, cell-based. The procedure, abridged:
(§2)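 Cells exposed to compounds for 72 h, then fixed. Protein content quantified by methylene blue staining. IC50 is 50% inhibition of control growth. Means ± SD of three independent experiments.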

A short description of experiment [7]: Antiangiogenic activity in BAEC assessed as inhibition of tube formation after 7 hrs by cell differentiation assay. In kind it is functional. Conditions: Bos taurus. In outline: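 BAE cells (5 × 10^4) in DMEM plated on polymerized Matrigel (about 10.5 mg/mL), compounds added at different amounts, 37 °C, 5% CO2, 7 h. Cord/tube formation photographed at 200×. Each concentration tested in duplicate, scored by two observers.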

The target of experiment [8] is T1, Tubulin (Sus scrofa). Put plainly: Induction of pig brain tubulin polymerization at 10 uM.
In experiment [9] the test system is MCF7. The experiment in a line: Cytotoxicity against human MCF7 cells after 72 hrs by methylene blue assay. It is filed as functional, cell-based. Conditions: MCF7, 72 h. The procedure, abridged:
as §2

T1 sequence (P02550 whole entry, looked up): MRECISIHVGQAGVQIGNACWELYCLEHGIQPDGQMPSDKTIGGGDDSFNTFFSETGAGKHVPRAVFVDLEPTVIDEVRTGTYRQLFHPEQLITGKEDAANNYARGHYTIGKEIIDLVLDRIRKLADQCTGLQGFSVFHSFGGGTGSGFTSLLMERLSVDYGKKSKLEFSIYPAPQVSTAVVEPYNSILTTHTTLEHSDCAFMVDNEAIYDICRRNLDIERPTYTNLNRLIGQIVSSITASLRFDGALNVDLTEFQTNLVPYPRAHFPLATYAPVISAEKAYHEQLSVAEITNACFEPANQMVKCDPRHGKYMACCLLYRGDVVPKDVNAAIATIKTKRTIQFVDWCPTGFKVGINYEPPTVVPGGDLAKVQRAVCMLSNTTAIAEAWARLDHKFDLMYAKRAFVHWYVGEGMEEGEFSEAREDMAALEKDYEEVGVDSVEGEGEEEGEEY
T1 sequence (P02554 whole entry, looked up): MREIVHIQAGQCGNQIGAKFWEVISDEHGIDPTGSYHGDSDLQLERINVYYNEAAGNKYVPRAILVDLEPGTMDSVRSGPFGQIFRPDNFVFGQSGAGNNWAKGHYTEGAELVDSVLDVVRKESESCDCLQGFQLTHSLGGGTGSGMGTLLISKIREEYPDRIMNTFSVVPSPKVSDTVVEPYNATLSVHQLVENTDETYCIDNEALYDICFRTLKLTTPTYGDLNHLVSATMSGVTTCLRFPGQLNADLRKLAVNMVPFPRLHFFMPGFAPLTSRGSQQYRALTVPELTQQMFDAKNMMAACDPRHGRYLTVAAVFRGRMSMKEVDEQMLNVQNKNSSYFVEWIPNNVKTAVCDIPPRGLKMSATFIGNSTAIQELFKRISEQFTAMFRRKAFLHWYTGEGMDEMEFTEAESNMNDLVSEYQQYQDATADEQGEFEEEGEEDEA

What is called IC50 is the concentration needed to halve the response being measured. A lower IC50 goes with greater potency in that assay. One may read the MIC as the lowest concentration found to suppress growth. In the case of `C/C(=C\c1csc(C)n1)[C@@H]1C[C@@H]2O[C@@H]2CCC[C@H](C)[C@H](OC(=O)CCCCC(=O)O[C@H]2[C@@H](C)CCC[C@H]3O[C@H]3C[C@@H](/C(C)=C/c3csc(C)n3)OC(=O)C[C@H](O)C(C)(C)C(=O)[C@@H]2C)[C@@H](C)C(=O)C(C)(C)[C@@H](O)CC(=O)O1`, the 50% inhibitory concentration (IC50) was determined as 70500 nM in experiment [1]; 40 nM in [3]; 69 nM in experiment [5]; 405 nM in experiment [6]; 412 nM in experiment [9]. The % tubulin polymerization in [2] turned out to be 0.2%; in experiment [8], 0.7%. Also, the minimal inhibitory concentration (MIC) in [4] and in [7] was 0.1 µM (≈ 0.11 µg/mL) in each case.

On to `C/C(=C\c1csc(C)n1)[C@@H]1C[C@@H]2O[C@@H]2CCC[C@H](C)[C@H](OC(=O)CCCSSCCCC(=O)O[C@H]2[C@@H](C)CCC[C@H]3O[C@H]3C[C@@H](/C(C)=C/c3csc(C)n3)OC(=O)C[C@H](O)C(C)(C)C(=O)[C@@H]2C)[C@@H](C)C(=O)C(C)(C)[C@@H](O)CC(=O)O1`, for which the IC50 in [1] came to 2000 nM; in [3], 133 nM; in experiment [5], 71 nM; in experiment [6], 383 nM; in experiment [9] it was 432 nM. Further, the % tubulin polymerization is 0.5% in experiment [2] and 0.2% in [8]. The MIC in experiment [4] and in experiment [7] was 0.1 µM (≈ 0.119 µg/mL) throughout.

In the case of `C/C(=C\c1csc(C)n1)[C@@H]1C[C@@H]2O[C@@H]2CCC[C@H](C)[C@H](OC(=O)CCCCCCCCC(=O)O[C@H]2[C@@H](C)CCC[C@H]3O[C@H]3C[C@@H](/C(C)=C/c3csc(C)n3)OC(=O)C[C@H](O)C(C)(C)C(=O)[C@@H]2C)[C@@H](C)C(=O)C(C)(C)[C@@H](O)CC(=O)O1`, the 50% inhibitory concentration (IC50) turned out to be 5020 nM in experiment [1]; 39 nM in experiment [3]; 13 nM in experiment [5]; 956 nM in experiment [6]; 1030 nM in experiment [9]. The % tubulin polymerization in experiment [2] was 0.1%; in experiment [8], 0.6%. Further, the MIC turned out to be 0.1 µM (≈ 0.115 µg/mL) in experiment [4] and 0.05 µM (≈ 0.0577 µg/mL) in [7].

Turning to `C/C(=C\c1csc(C)n1)[C@@H]1C[C@@H]2O[C@@H]2CCC[C@H](C)[C@H](O)[C@@H](C)C(=O)C(C)(C)[C@@H](O)CC(=O)O1` [EPOTHILONE A], the IC50 was 70 nM in [1]; 0.7 nM in experiment [3]; 1.3 nM in [5]; 2.6 nM in experiment [6]; 2.5 nM in experiment [9]. Besides, the figures for the % tubulin polymerization in [2] and in experiment [8] were 92.2% and 99.8%, respectively. In addition, the MIC in [4] and in experiment [7] was 0.005 µM (≈ 0.00247 µg/mL) throughout.

With `C/C(=C\c1csc(C)n1)[C@@H]1C[C@@H]2O[C@@H]2CCC[C@H](C)[C@H](OC(=O)CCSSCCC(=O)O[C@H]2[C@@H](C)CCC[C@H]3O[C@H]3C[C@@H](/C(C)=C/c3csc(C)n3)OC(=O)C[C@H](O)C(C)(C)C(=O)[C@@H]2C)[C@@H](C)C(=O)C(C)(C)[C@@H](O)CC(=O)O1`, the half-inhibitory concentration (IC50) was found to be 3.3 nM in [1]; 111 nM in experiment [3]; 43 nM in experiment [5]; 367 nM in experiment [6]; 379 nM in experiment [9]. Further, the % tubulin polymerization in [2] worked out at 0%; in experiment [8], 0.2%. Also, the MIC in [4] is 0.1 µM (≈ 0.116 µg/mL); in experiment [7] it was 0.05 µM (≈ 0.0581 µg/mL).

For `C/C(=C\c1csc(C)n1)[C@@H]1C[C@@H]2O[C@@H]2CCC[C@H](C)[C@H](OC(=O)CSSCC(=O)O[C@H]2[C@@H](C)CCC[C@H]3O[C@H]3C[C@@H](/C(C)=C/c3csc(C)n3)OC(=O)C[C@H](O)C(C)(C)C(=O)[C@@H]2C)[C@@H](C)C(=O)C(C)(C)[C@@H](O)CC(=O)O1`, the IC50 was 1000 nM in [1]; 29 nM in experiment [3]; 290 nM in [5]; 319 nM in [6]; 357 nM in [9]. For the same compound, the % tubulin polymerization stood at 0.3% in [2] and 1% in experiment [8]. The minimal inhibitory concentration (MIC) in experiment [4] came to 0.05 µM (≈ 0.0567 µg/mL); in [7], 0.1 µM (≈ 0.113 µg/mL).

For `C/C(=C\c1csc(C)n1)[C@@H]1C[C@@H]2O[C@@H]2CCC[C@H](C)[C@H](OC(=O)CCCCCCC(=O)O[C@H]2[C@@H](C)CCC[C@H]3O[C@H]3C[C@@H](/C(C)=C/c3csc(C)n3)OC(=O)C[C@H](O)C(C)(C)C(=O)[C@@H]2C)[C@@H](C)C(=O)C(C)(C)[C@@H](O)CC(=O)O1`, the half-inhibitory concentration (IC50) in experiment [1] was 2500 nM; in experiment [3] it was 20 nM; in experiment [5], 17 nM; in experiment [6], 316 nM; in [9] it was 321 nM. The % tubulin polymerization amounted to 0.7% in [2] and 0.3% in [8]. The minimal inhibitory concentration (MIC) in experiment [4] and in experiment [7] was 0.1 µM (≈ 0.113 µg/mL) each time.
